Results taken from ChEMBL document CHEMBL3994610, “A Macrocyclic Agouti-Related Protein/[Nle4,DPhe7]α-Melanocyte Stimulating Hormone Chimeric Scaffold Produces Subnanomolar Melanocortin Receptor Ligands” (J Med Chem, 2017).
Square brackets hold non-standard residues; d marks the D form. Peptide text beside a SMILES is read from it. Dap = NC[C@H](N)C(=O)O

Experiments:
[1] = target: Melanocortin receptor 4 (Mus musculus) (UniProt P56450); test: Agonist activity at mouse MC4R expressed in HEK293 cells assessed as increase in forskolin-induced cAMP accumulation at 100 uM preincubated for 2 hrs followed by biotinylated cAMP addition and subsequent incubation for 2 hrs by AlphaScreen assay relative to NDP-MSH; type: functional, cell-based
How it was run: (§1)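 HEK293 cells stably expressing mouse MC1R, MC3R, MC4R or MC5R, at 70-90% confluence, were detached with Versene at 37 °C and plated at 10,000 cells/well. Stimulation buffer was HBSS with 5 mM HEPES, 0.5 mM IBMX and 0.1% BSA, pH 7.4, plus anti-cAMP acceptor beads. Peptide from 10^-2 M DMSO stock was added and incubated 2 hr in the dark at room temperature. Forskolin at 10^-4 M was the reference stimulus.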

[2] = target: Melanocortin receptor 3 (Mus musculus) (UniProt P33033); test: Agonist activity at mouse MC3R expressed in HEK293 cells assessed as increase in forskolin-induced cAMP accumulation at 100 uM preincubated for 2 hrs followed by biotinylated cAMP addition and subsequent incubation for 2 hrs by AlphaScreen assay relative to NDP-MSH; type: functional, cell-based; how it was run: as §1
Mus musculus [3] = species on record: Mus musculus; test: Selectivity ratio of EC50 for mouse MC3R to EC50 for mouse MC1R
Mus musculus [4] = species on record: Mus musculus; test: Selectivity ratio of EC50 for mouse MC3R to EC50 for mouse MC5R
Mus musculus [5] = species on record: Mus musculus; test: Selectivity ratio of EC50 for mouse MC4R to EC50 for mouse MC3R
Mus musculus [6] = species on record: Mus musculus; test: Selectivity ratio of EC50 for mouse MC3R to EC50 for mouse MC4R
[7] = target: Melanocyte-stimulating hormone receptor (Mus musculus) (UniProt Q01727); test: Agonist activity at mouse MC1R expressed in HEK293 cells assessed as increase in forskolin-induced cAMP accumulation at 100 uM preincubated for 2 hrs followed by biotinylated cAMP addition and subsequent incubation for 2 hrs by AlphaScreen assay relative to NDP-MSH; type: functional, cell-based; how it was run: as §1
[8] = target: Melanocortin receptor 3 (Homo sapiens) (UniProt P41968); test: Agonist activity at human MC3R expressed in CHO cells assessed as increase in IBMX-induced cAMP accumulation at 10 uM after 45 mins by [125I]cAMP flash plate assay relative to MT-2
[9] = target: Melanocortin receptor 5 (Mus musculus) (UniProt P41149); test: Agonist activity at mouse MC5R expressed in HEK293 cells assessed as increase in forskolin-induced cAMP accumulation at 100 uM preincubated for 2 hrs followed by biotinylated cAMP addition and subsequent incubation for 2 hrs by AlphaScreen assay relative to NDP-MSH; type: functional, cell-based; how it was run: as §1
Melanocortin receptor 3 = Melanocortin receptor 3 (Mus musculus, UniProt P33033); test: Agonist activity at mouse MC3R expressed in HEK293 cells assessed as increase in forskolin-induced cAMP accumulation preincubated for 2 hrs followed by biotinylated cAMP addition and subsequent incubation for 2 hrs by AlphaScreen assay; type: functional, cell-based; how it was run: as §1
Mus musculus [10] = species on record: Mus musculus; test: Selectivity ratio of EC50 for mouse MC5R to EC50 for mouse MC1R
Melanocortin receptor 5 = Melanocortin receptor 5 (Mus musculus, UniProt P41149); test: Agonist activity at mouse MC5R expressed in HEK293 cells assessed as increase in forskolin-induced cAMP accumulation preincubated for 2 hrs followed by biotinylated cAMP addition and subsequent incubation for 2 hrs by AlphaScreen assay; type: functional, cell-based; how it was run: as §1
Mus musculus [11] = species on record: Mus musculus; test: Selectivity ratio of EC50 for mouse MC4R to EC50 for mouse MC1R

Sequence of Melanocortin receptor 4 (Mus musculus) (P56450 whole entry): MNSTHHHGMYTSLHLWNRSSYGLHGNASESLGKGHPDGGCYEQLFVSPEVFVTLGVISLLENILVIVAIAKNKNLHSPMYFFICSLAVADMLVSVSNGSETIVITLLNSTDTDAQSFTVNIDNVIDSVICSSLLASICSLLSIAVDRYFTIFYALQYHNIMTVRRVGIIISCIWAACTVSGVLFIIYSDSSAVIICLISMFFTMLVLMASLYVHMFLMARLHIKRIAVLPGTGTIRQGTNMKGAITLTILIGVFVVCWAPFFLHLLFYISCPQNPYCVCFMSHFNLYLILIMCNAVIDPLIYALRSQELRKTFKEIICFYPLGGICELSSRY
Sequence of Melanocortin receptor 3 (P33033 whole entry): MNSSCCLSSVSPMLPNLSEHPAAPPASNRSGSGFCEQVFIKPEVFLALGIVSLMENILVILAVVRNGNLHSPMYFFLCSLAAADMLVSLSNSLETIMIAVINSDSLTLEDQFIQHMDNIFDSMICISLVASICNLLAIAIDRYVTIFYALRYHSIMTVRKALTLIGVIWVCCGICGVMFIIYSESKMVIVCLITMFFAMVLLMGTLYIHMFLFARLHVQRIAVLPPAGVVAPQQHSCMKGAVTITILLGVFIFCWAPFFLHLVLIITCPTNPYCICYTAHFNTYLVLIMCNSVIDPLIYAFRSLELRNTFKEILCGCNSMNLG
Sequence of Melanocortin receptor 3 (Mus musculus) (P33033 whole entry): as above
Sequence of Melanocyte-stimulating hormone receptor (Mus musculus) (Q01727 whole entry, looked up): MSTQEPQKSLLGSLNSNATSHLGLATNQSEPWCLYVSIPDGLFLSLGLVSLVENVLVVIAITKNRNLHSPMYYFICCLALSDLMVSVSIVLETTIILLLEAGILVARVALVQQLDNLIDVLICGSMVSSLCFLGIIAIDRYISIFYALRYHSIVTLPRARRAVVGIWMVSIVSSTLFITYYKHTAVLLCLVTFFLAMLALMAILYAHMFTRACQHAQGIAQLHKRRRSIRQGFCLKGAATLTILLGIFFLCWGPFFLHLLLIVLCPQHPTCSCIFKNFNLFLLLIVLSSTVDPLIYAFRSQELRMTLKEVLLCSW
Sequence of Melanocortin receptor 5 (Mus musculus) (P41149 whole entry): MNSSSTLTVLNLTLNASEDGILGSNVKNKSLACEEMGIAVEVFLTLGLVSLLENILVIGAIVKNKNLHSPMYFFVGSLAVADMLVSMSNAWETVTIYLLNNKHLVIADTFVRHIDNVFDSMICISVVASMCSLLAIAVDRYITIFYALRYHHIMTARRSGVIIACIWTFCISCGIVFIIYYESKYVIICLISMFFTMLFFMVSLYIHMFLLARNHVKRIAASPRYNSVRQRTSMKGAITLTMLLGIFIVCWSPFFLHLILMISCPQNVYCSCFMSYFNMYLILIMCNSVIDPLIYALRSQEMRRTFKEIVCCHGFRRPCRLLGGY
Sequence of Melanocortin receptor 5 (P41149 whole entry): as above
Sequence of Melanocortin receptor 3 (Homo sapiens) (P41968 whole entry, looked up): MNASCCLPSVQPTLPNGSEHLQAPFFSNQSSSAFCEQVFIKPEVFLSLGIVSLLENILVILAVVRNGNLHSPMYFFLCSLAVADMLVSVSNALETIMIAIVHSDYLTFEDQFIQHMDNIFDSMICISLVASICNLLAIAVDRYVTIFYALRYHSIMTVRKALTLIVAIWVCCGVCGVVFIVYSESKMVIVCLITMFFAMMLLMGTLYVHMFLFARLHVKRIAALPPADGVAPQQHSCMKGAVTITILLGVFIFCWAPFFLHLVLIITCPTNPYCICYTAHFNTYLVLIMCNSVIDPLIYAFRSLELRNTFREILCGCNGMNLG

Compound	Activity [1] [%]	Activity [2] [%]	Ratio EC50 (Mus musculus [3])	Ratio EC50 (Mus musculus [4])	other results
N=C(N)NCCC[C@@H]1NC(=O)[C@@H](Cc2ccccc2)NC(=O)[C@H](Cc2cnc[nH]2)NC(=O)[C@@H]2CCCN2C(=O)[C@H]2CCCN2C(=O)[C@H](Cc2c[nH]c3ccccc23)NC1=O (cyclo(H[dF]RW[dP]P))	65	60			
C[C@@H]1NC(=O)[C@H](CC(N)=O)NC(=O)[C@H](Cc2c[nH]c3ccccc23)NC(=O)[C@H](CCCNC(=N)N)NC(=O)[C@@H](Cc2ccccc2)NC(=O)[C@@H]2CCCN2C(=O)[C@H]2CCCN2C1=O (cyclo(P[dF]RWNA[dP]))		55	> 100	> 1000	Ratio EC50 (Mus musculus [5]): > 100
C[C@@H]1NC(=O)[C@H](CC(N)=O)NC(=O)[C@H](Cc2c[nH]c3ccccc23)NC(=O)[C@H](CCCNC(=N)N)NC(=O)[C@@H](Cc2ccccc2)NC(=O)[C@H](Cc2cnc[nH]2)NC(=O)[C@@H]2CCCN2C(=O)[C@H]2CCCN2C(=O)[C@H](Cc2ccccc2)NC1=O (cyclo(H[dF]RWNAF[dP]P))					Ratio EC50 (Mus musculus [6]): 23
C[C@@H]1NC(=O)[C@H](CN)NC(=O)[C@H](Cc2c[nH]c3ccccc23)NC(=O)[C@H](CCCNC(=N)N)NC(=O)[C@@H](Cc2ccccc2)NC(=O)[C@@H]2CCCN2C(=O)[C@H]2CCCN2C(=O)[C@H](Cc2ccccc2)NC1=O (cyclo(P[dF]RW[Dap]AF[dP]))		70			Activity [7]: 45%
CCCC[C@H](NC(C)=O)C(=O)N[C@H]1CC(=O)NCCCC[C@@H](C(=O)N2CCC[C@H]2C(=O)N[C@H](C(N)=O)C(C)C)NC(=O)[C@H](Cc2c[nH]c3ccccc23)NC(=O)[C@H](CCCNC(=N)N)NC(=O)[C@@H](Cc2ccccc2)NC(=O)[C@@H]2CCCN2C1=O					Efficacy [8]: 12%
N=C(N)NCCC[C@@H]1NC(=O)[C@@H](Cc2ccccc2)NC(=O)[C@H](Cc2cnc[nH]2)NC(=O)[C@@H]2CCCN2C(=O)[C@H]2CCCN2C(=O)[C@H](CN)NC(=O)[C@H](Cc2c[nH]c3ccccc23)NC1=O (cyclo(H[dF]RW[Dap][dP]P))		65	> 100	> 100	
C[C@@H]1NC(=O)[C@H](CC(N)=O)NC(=O)[C@H](Cc2c[nH]c3ccccc23)NC(=O)[C@H](CCCNC(=N)N)NC(=O)[C@@H](Cc2ccccc2)NC(=O)[C@@H]2CCCN2C(=O)[C@H]2CCCN2C(=O)[C@H](Cc2ccccc2)NC1=O (cyclo(P[dF]RWNAF[dP]))		45	> 100	> 1000	Ratio EC50 (Mus musculus [5]): > 300
N=C(N)NCCC[C@@H]1NC(=O)[C@@H](Cc2ccccc2)NC(=O)[C@@H]2CCCN2C(=O)[C@H]2CCCN2C(=O)[C@H](Cc2c[nH]c3ccccc23)NC1=O (cyclo(P[dF]RW[dP]))	50				EC50 (Melanocortin receptor 3): > 100 µM

The next lines start with results.

Activity [1] [%]	Activity [2] [%]	Ratio EC50 (Mus musculus [3])	Ratio EC50 (Mus musculus [4])	Compound	other results
			> 100	C[C@@H]1NC(=O)[C@H](CN)NC(=O)[C@H](Cc2c[nH]c3ccccc23)NC(=O)[C@H](CCCNC(=N)N)NC(=O)[C@@H](Cc2ccccc2)NC(=O)[C@H](Cc2cnc[nH]2)NC(=O)[C@@H]2CCCN2C(=O)[C@H]2CCCN2C1=O (cyclo(H[dF]RW[Dap]A[dP]P))	Ratio EC50 (Mus musculus [6]): 25
	70		> 1000	C[C@@H]1NC(=O)[C@H](CN)NC(=O)[C@H](Cc2c[nH]c3ccccc23)NC(=O)[C@H](CCCNC(=N)N)NC(=O)[C@@H](Cc2ccccc2)NC(=O)[C@@H]2CCCN2C(=O)[C@H]2CCCN2C1=O (cyclo(P[dF]RW[Dap]A[dP]))	Ratio EC50 (Mus musculus [5]): > 300
85		> 2500		N=C(N)NCCC[C@@H]1NC(=O)[C@@H](Cc2ccccc2)NC(=O)[C@@H]2CCCN2C(=O)[C@H]2CCCN2C(=O)[C@H](CC(N)=O)NC(=O)[C@H](Cc2c[nH]c3ccccc23)NC1=O (cyclo(P[dF]RWN[dP]))	Activity [9]: 25%; EC50 (Melanocortin receptor 3): > 100 µM; Activity [7]: 85%
35		> 500		N=C(N)NCCC[C@@H]1NC(=O)[C@@H](Cc2ccccc2)NC(=O)[C@@H]2CCCN2C(=O)[C@H]2CCCN2C(=O)[C@H](CN)NC(=O)[C@H](Cc2c[nH]c3ccccc23)NC1=O (cyclo(P[dF]RW[Dap][dP]))	Ratio EC50 (Mus musculus [10]): > 500; EC50 (Melanocortin receptor 3): > 100 µM; EC50 (Melanocortin receptor 5): > 100 µM; Ratio EC50 (Mus musculus [11]): > 500; Activity [7]: 75%
